Experimental data taken from article PMC7124310 (Peptides, 2003).
No end group written: not given here.

Tests used:
E. coli O18:K1:H7 Bort = test: MIC, microdilution susceptibility test; format: cell-based, Escherichia coli; conditions: strain used in peritonitis model; Mueller–Hinton broth
Procedure, shortened: (§1)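 Strains were stored at −80 °C and subcultured in LB broth before use. MIC was determined by broth microdilution following NCCLS guidelines in Mueller–Hinton broth with logarithmic-phase bacteria. Values are the mean of at least four independent experiments.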

P. aeruginosa ATCC 27853 = test: MIC, microdilution susceptibility test; format: cell-based, Pseudomonas aeruginosa; conditions: strain used in peritonitis model; Mueller–Hinton broth
Procedure, shortened: as §1

S. aureus MRSA = test: MIC, microdilution susceptibility test; format: cell-based, Staphylococcus aureus; conditions: strain used in peritonitis model; Mueller–Hinton broth
Procedure, shortened: as §1

Vero76 cells = test: Peptide cytotoxicity, neutral red uptake assay; format: cell-based; conditions: for Cell survival: 30 min at 37°C, neutral red uptake after 48 h, uninfected cells
Procedure, shortened: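 Confluent uninfected Vero76 monolayers (MEM, 10% FCS, penicillin/streptomycin) were exposed to test peptide (0.5–50 μM range, in MEM) for 30 min at 37 °C, 5% CO2. Cells were washed and kept 48 h in growth medium, then given 50 μg/ml neutral red for 3 h. They were fixed in formaldehyde/CaCl2, the dye was extracted with acidified ethanol, and A550 was read. Triplicates, two experiments.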

mammalian cells = conditions: cited from earlier work
[1] = tested on: Gram-negative and -positive clinical isolates; test: MIC, microdilution susceptibility test, whole panel of clinical isolates; format: cell-based; conditions: 53 bacterial isolates incl. antibiotic-resistant strains
Procedure, shortened: as §1

Gram-positive strains = test: MIC, microdilution susceptibility test, Gram-positive isolates; format: cell-based; conditions: Gram-positive strains (Fig. 1 and Table 2)
Procedure, shortened: as §1

[2] = tested on: human herpes simplex virus type 1 (HSV-1); test: Virus yield inhibition assay; format: cell-based, HSV-1 in Vero76 cells; conditions: mean of two independent experiments in triplicate
Procedure, shortened: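 Confluent Vero76 monolayers were infected with 10^4 […] HSV-1 together with test peptide in MEM for 30 min at 37 °C, washed with PBS, and incubated 24 h. They were freeze-thawed three times. Ten-fold supernatant dilutions were adsorbed 1 h onto fresh monolayers under a 0.8% carboxymethylcellulose/2% FCS overlay for 3 days. Plaques were stained with crystal violet and counted as % inhibition versus untreated controls. Triplicates, repeated.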

[3] = tested on: A. baumannii and P. aeruginosa; test: MIC, microdilution susceptibility test; format: cell-based, Acinetobacter baumanni, Pseudomonas aeruginosa; conditions: clinical isolates (Fig. 2)
Procedure, shortened: as §1

Gram-negative species = test: MIC, microdilution susceptibility test, Gram-negative isolates; format: cell-based; conditions: Gram-negative species (Fig. 2 and Table 2)
Procedure, shortened: as §1

In vivo toxicity, i.v. = test: In vivo toxicity, i.v.; parameters: species or system male Balb/c mice; conditions: single dose, Litchfield and Wilcoxon
Procedure, shortened: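 Male Balb/c mice (about 20 g, 4 weeks old) received a single i.v. injection of increasing doses of test peptide in sterile PBS, with vehicle-only controls. Behaviour and survival were monitored for 7 days. LD50 was calculated by the Litchfield–Wilcoxon method.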

[4] = 12 mg/kg peptide i.v.; cited from earlier work

Substance: GGLRSLGRKILRAWKKYG-NH2 [BMAP-28(1–18)]
- MIC (E. coli O18:K1:H7 Bort): 2 µM
- MIC (P. aeruginosa ATCC 27853): 2 µM
- MIC (S. aureus MRSA): 4 to 8 µM
- toxicity to Vero cells (Vero76 cells; 5 μM peptide): not toxic
- cytotoxic and haemolytic activities (mammalian cells): virtually devoid

Substance: GGLRSLGRKILRAWKKYGPIIVPIIRI-NH2 [BMAP-28]
- MIC (E. coli O18:K1:H7 Bort): 2 µM
- MIC (P. aeruginosa ATCC 27853): 2 µM
- MIC (S. aureus MRSA): 2 µM
- MIC values in most cases [1]: 1 to 8 µM
- MIC values (Gram-positive strains): 1 to 8 µM
- Cell survival (Vero76 cells; 0.5 μM peptide): 100%
- cells taking up the neutral red dye (cytotoxicity) (Vero76 cells; 5 μM peptide): 17%
- Cell survival (Vero76 cells; 5 μM peptide): 83%
- Cell survival (Vero76 cells; 50 μM peptide): 5%
- Virus yield inhibition ([2]; 0.5 μM peptide): 10%
- Virus yield inhibition ([2]; 5 μM peptide): 72%
- concentration range toxic to mammalian cells (mammalian cells): above 10 μM

Substance: GGLRSLGRKILRAWKKYGPQATPATRQ-NH2 [mBMAP-28]
- MIC (E. coli O18:K1:H7 Bort): 2 µM
- MIC (P. aeruginosa ATCC 27853): 2 µM
- MIC (S. aureus MRSA): >32 µM
- MIC values (Gram-positive strains): > 32 µM
- MICs [3]: 0.25 to 1 µM

Substance: GRFKRFRKKFKKLFKKLS-NH2 [BMAP-27(1–18)]
- MIC (E. coli O18:K1:H7 Bort): 8 µM
- MIC (P. aeruginosa ATCC 27853): 2 µM
- MIC (S. aureus MRSA): 4 to 8 µM
- cytotoxic and haemolytic activities (mammalian cells): virtually devoid

Substance: GRFKRFRKKFKKLFKKLSPVIPLLHL-NH2 [BMAP-27]
- MIC (E. coli O18:K1:H7 Bort): 0.5 µM
- MIC (P. aeruginosa ATCC 27853): 1 µM
- MIC (S. aureus MRSA): 4 µM
- MIC values in most cases [1]: 1 to 8 µM
- MIC values (Gram-negative species): 1 to 2 µM
- cytotoxicity to Vero cells (Vero76 cells; lowest peptide concentration tested (range 0.5–50 μM)): cytotoxic even at the lowest peptide concentration tested
- LD50 (In vivo toxicity, i.v.): 10 mg/kg
- concentration range toxic to mammalian cells (mammalian cells): above 10 μM

Substance: ILRAWKKYGPIIVPIIRI-NH2 [BMAP-28(10–27)]
- MIC (E. coli O18:K1:H7 Bort): 2 µM
- MIC (P. aeruginosa ATCC 27853): 8 µM
- MIC (S. aureus MRSA): 8 µM

Substance: indolicidin: a bovine cathelicidin peptide (ILPWKWPWWPWRR; ends and bridges not checked; UniProt P33046 131-143, looked up)
- toxicity to mice when injected i.v. [4]: all treated animals died
